We go through two compounds from ChEMBL document CHEMBL3352487, “Synthesis, antibacterial activity, and biological evaluation of formyl hydroxyamino derivatives as novel potent peptide deformylase inhibitors against drug-resistant bacteria” (Eur J Med Chem, 2014).

Structures are written as SMILES. Values after ≈ are worked out from the molar mass of the structure shown.

Data set [1] relates to Staphylococcus aureus. The data set is described as follows: Antimicrobial activity against Staphylococcus aureus isolate Ealing 23 after 24 hrs by broth microdilution method. The settings on record: isolate Ealing 23, 24 h. It counts as functional. Put shortly:
(§1)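 Broth microdilution following NCCLS M7-A4, using ATCC strains and clinical isolates from a provincial hospital.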

In data set [2] the test system is Staphylococcus aureus. The data set is described as follows: Antimicrobial activity against Staphylococcus aureus isolate MN 1255 after 24 hrs by broth microdilution method. In kind it is functional. The settings on record: isolate MN 1255, 24 h. Put shortly: (§2)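 Broth microdilution following NCCLS M7-A4; ATCC strains and clinical isolates from a provincial hospital.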

For data set [3], the system named is Staphylococcus aureus. The data set is described as follows: Antimicrobial activity against Staphylococcus aureus isolate RN1024 after 24 hrs by broth microdilution method. It counts as functional. The settings on record: isolate RN1024, 24 h. Put shortly:
as §1

For data set [4], the system named is Staphylococcus aureus. Kind of data set: Antimicrobial activity against Staphylococcus aureus isolate 929003 after 24 hrs by broth microdilution method. It counts as functional. The following applies: isolate 929003, 24 h. The procedure, abridged: as §2
Data set [5] relates to Staphylococcus aureus. The data set is described as follows: Antimicrobial activity against Staphylococcus aureus isolate Ealing 32 after 24 hrs by broth microdilution method. In kind it is functional. The settings on record: isolate Ealing 32, 24 h. Put shortly: as §2
Data set [6] relates to Staphylococcus aureus. Kind of data set: Antimicrobial activity against Staphylococcus aureus ATCC 29213 after 24 hrs by broth microdilution method. It counts as functional. The following applies: ATCC 29213, 24 h. The procedure, abridged: as §2
Data set [7] concerns Staphylococcus aureus. The data set is described as follows: Antimicrobial activity against Staphylococcus aureus isolate NEQAS 4158 after 24 hrs by broth microdilution method. In kind it is functional. The following applies: isolate NEQAS 4158, 24 h. The procedure, abridged: as §2
For data set [8], the system named is Staphylococcus aureus. Kind of data set: Antimicrobial activity against Staphylococcus aureus isolate CL 939 after 24 hrs by broth microdilution method. In kind it is functional. The following applies: isolate CL 939, 24 h. Put shortly: as §1
Data set [9] relates to Staphylococcus aureus. Kind of data set: Antimicrobial activity against Staphylococcus aureus isolate CL 1033 after 24 hrs by broth microdilution method. It counts as functional. The following applies: isolate CL 1033, 24 h. The procedure, abridged: as §2
In data set [10] the test system is Staphylococcus aureus. Kind of data set: Antimicrobial activity against Staphylococcus aureus isolate 934335 after 24 hrs by broth microdilution method. It counts as functional. The following applies: isolate 934335, 24 h. The procedure, abridged:
as §2

Data set [11] relates to Staphylococcus aureus. The data set is described as follows: Antimicrobial activity against Staphylococcus aureus isolate Smith ATCC 13709 after 24 hrs by broth microdilution method. It counts as functional. The following applies: isolate Smith ATCC 13709, 24 h. Put shortly:
as §1

Data set [12] deals with Staphylococcus aureus. The data set is described as follows: Antimicrobial activity against Staphylococcus aureus isolate CL 938 after 24 hrs by broth microdilution method. In kind it is functional. The settings on record: isolate CL 938, 24 h. Put shortly: as §2
Data set [13] deals with Staphylococcus aureus. The data set is described as follows: Antimicrobial activity against Staphylococcus aureus isolate RN4220 pmz1 after 24 hrs by broth microdilution method. In kind it is functional. The settings on record: isolate RN4220 pmz1, 24 h. Put shortly: as §1
In data set [14] the test system is Staphylococcus aureus. The data set is described as follows: Antimicrobial activity against Staphylococcus aureus isolate CARTER 37 after 24 hrs by broth microdilution method. In kind it is functional. The following applies: isolate CARTER 37, 24 h. Put shortly: as §1
Data set [15] deals with Staphylococcus aureus. The data set is described as follows: Antimicrobial activity against Staphylococcus aureus isolate 934387 after 24 hrs by broth microdilution method. It counts as functional. The settings on record: isolate 934387, 24 h. The procedure, abridged: as §1
For data set [16], the system named is Staphylococcus aureus. Kind of data set: Antimicrobial activity against Staphylococcus aureus isolate RUSSELL after 24 hrs by broth microdilution method. It counts as functional. Put shortly:
as §1

Data set [17] has as its system Staphylococcus aureus. The data set is described as follows: Antimicrobial activity against Staphylococcus aureus isolate F89 after 24 hrs by broth microdilution method. In kind it is functional. The settings on record: isolate F89, 24 h. The procedure, abridged: as §2
The subject of data set [18] is Staphylococcus aureus. Kind of data set: Antimicrobial activity against Staphylococcus aureus isolate 929035 after 24 hrs by broth microdilution method. It counts as functional. The settings on record: isolate 929035, 24 h. Put shortly:
as §2

Data set [19] relates to Staphylococcus aureus. The data set is described as follows: Antimicrobial activity against Staphylococcus aureus isolate 306 after 24 hrs by broth microdilution method. It counts as functional. The settings on record: isolate 306, 24 h. The procedure, abridged: as §2
Data set [20] relates to Staphylococcus aureus. The data set is described as follows: Antimicrobial activity against Staphylococcus aureus isolate NEQAS 4026 after 24 hrs by broth microdilution method. The settings on record: isolate NEQAS 4026, 24 h. It counts as functional. The procedure, abridged:
as §2

Data set [21] concerns Staphylococcus aureus. Kind of data set: Antimicrobial activity against Staphylococcus aureus isolate OGA833 after 24 hrs by broth microdilution method. In kind it is functional. The settings on record: isolate OGA833, 24 h. Put shortly:
as §2

In data set [22] the test system is Staphylococcus aureus. Kind of data set: Antimicrobial activity against Staphylococcus aureus isolate RN1030 after 24 hrs by broth microdilution method. The following applies: isolate RN1030, 24 h. It counts as functional. The procedure, abridged: as §1
The test system of data set [23] is Staphylococcus aureus. The data set is described as follows: Antimicrobial activity against Staphylococcus aureus isolate 934334 after 24 hrs by broth microdilution method. The settings on record: isolate 934334, 24 h. It counts as functional. The procedure, abridged:
as §2

For data set [24], the system named is Staphylococcus aureus. Kind of data set: Antimicrobial activity against Staphylococcus aureus isolate MILES HALL after 24 hrs by broth microdilution method. In kind it is functional. Put shortly:
as §1

The subject of data set [25] is Staphylococcus aureus. Kind of data set: Antimicrobial activity against Staphylococcus aureus isolate 934324 after 24 hrs by broth microdilution method. It counts as functional. The following applies: isolate 934324, 24 h. Put shortly:
as §2

Data set [26] is described as follows: Fraction unbound in CD1 mouse plasma at 2 uM by equilibrium dialysis. It counts as ADME, cell-free. Put shortly: (§3)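 Pooled CD-1 mouse plasma spiked to 2 µM final, equilibrium dialysis in triplicate against 100 mM PBS pH 7.4, 4 h at 37 °C with rotation; matrix-matched samples acetonitrile-precipitated, LC-MS/MS with internal standards. Unbound = free/total ×100; recovery = (free+total)/pre-dialysis ×100.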

The nature of data set [27]: Drug recovery in CD1 mouse plasma at 2 uM by equilibrium dialysis. It counts as ADME, cell-free. The following applies: read-out: Drug recovery. The procedure, abridged:
as §3

The nature of data set [28]: Protein binding in CD1 mouse plasma at 2 uM by equilibrium dialysis. In kind it is ADME, cell-free. The settings on record: read-out: PPB (converted).

Turning to `C/C(=C\C(=O)OCCCCCCCCC(=O)O)C[C@@H]1OC[C@H](C[C@@H]2O[C@H]2[C@@H](C)[C@H](C)O)[C@@H](O)[C@H]1O` [MUPIROCIN], the MIC is more than 16 mg/L in the data set with Staphylococcus aureus [1]; 0.25 mg/L (≈ 0.499 µM) in the data set with Staphylococcus aureus [2]; 0.25 mg/L (≈ 0.499 µM) in the data set with Staphylococcus aureus [3]; 0.25 mg/L (≈ 0.499 µM) in the data set on Staphylococcus aureus [4]; more than 16 mg/L with Staphylococcus aureus [5]; 0.25 mg/L (≈ 0.499 µM) with Staphylococcus aureus [6]. For the same compound, the MIC was found to be 0.25 mg/L (≈ 0.499 µM) in the data set with Staphylococcus aureus [7]; 0.25 mg/L (≈ 0.499 µM) against Staphylococcus aureus [8]; 0.25 mg/L (≈ 0.499 µM) with Staphylococcus aureus [9]; 0.25 mg/L (≈ 0.499 µM) in the data set on Staphylococcus aureus [10]; 0.06 mg/L (≈ 0.12 µM) in the data set on Staphylococcus aureus [11]; 0.25 mg/L (≈ 0.499 µM) against Staphylococcus aureus [12]. Moreover, the MIC in the data set on Staphylococcus aureus [13] was more than 16 mg/L; against Staphylococcus aureus [14], more than 16 mg/L; with Staphylococcus aureus [15] it was 0.25 mg/L (≈ 0.499 µM); with Staphylococcus aureus [16], 0.25 mg/L (≈ 0.499 µM); against Staphylococcus aureus [17], more than 16 mg/L; in the data set with Staphylococcus aureus [18], 0.25 mg/L (≈ 0.499 µM). In addition, the MIC against Staphylococcus aureus [19] was more than 16 mg/L; in the data set on Staphylococcus aureus [20], more than 16 mg/L; in the data set with Staphylococcus aureus [21], more than 16 mg/L; against Staphylococcus aureus [22] it was 0.25 mg/L (≈ 0.499 µM); against Staphylococcus aureus [23] it was 0.25 mg/L (≈ 0.499 µM); with Staphylococcus aureus [24], more than 16 mg/L. This compound also had an MIC against Staphylococcus aureus [25] of 0.25 mg/L (≈ 0.499 µM).
On to `CC(=O)CC(c1ccccc1)c1c(O)c2ccccc2oc1=O` (stereo not drawn) [WARFARIN], for which the fraction unbound at 2 µM in [26] and in data set [28] was 0.059 in each case. In addition, the recovery at 2 µM in data set [27] came out at 104%.
